Assay results pooled from the literature.
Compare with care: the assays were run in different laboratories.
Target: Ephrin type-A receptor 1 (EPHA1, Homo sapiens, UniProt P21709)
One construct used (P21709 26-976): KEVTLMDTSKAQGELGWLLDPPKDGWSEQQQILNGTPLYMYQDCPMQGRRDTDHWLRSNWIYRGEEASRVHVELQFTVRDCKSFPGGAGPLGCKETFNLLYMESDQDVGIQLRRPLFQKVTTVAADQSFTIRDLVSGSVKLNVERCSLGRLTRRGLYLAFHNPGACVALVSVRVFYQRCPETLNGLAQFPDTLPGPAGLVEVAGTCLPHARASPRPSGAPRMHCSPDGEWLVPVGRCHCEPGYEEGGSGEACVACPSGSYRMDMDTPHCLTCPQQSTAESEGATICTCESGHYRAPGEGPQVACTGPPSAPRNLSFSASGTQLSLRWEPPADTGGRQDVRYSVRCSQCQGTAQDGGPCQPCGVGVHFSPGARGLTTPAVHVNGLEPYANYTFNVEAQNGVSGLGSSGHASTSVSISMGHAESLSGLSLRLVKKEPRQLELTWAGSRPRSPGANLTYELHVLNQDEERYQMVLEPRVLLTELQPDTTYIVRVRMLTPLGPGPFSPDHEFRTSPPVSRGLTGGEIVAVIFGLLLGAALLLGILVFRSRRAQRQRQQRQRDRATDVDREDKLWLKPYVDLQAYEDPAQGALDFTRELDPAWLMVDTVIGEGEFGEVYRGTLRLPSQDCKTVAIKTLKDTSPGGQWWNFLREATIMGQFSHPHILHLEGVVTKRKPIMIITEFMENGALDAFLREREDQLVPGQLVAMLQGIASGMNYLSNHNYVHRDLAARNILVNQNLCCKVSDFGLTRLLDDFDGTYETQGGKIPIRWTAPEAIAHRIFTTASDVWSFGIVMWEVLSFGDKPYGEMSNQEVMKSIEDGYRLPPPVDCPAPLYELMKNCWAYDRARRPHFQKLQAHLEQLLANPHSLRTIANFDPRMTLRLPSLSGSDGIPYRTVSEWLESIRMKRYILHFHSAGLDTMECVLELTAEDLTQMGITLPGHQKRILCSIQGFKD

SMILES | test | setting | measurement | result
C1=C/COCc2cc(ccc2OCCN2CCCC2)Nc2nccc(n2)-c2cccc(c2)COC/1 | binding | 0.1 µM | remaining binding | 93%
COc1ccc2oc(-c3ccc4nc(N)oc4c3)c/c(=N\c3ccccc3NC(=O)CCN)c2c1 | binding | 1 µM | remaining binding | 101%
CC#CC(=O)N1CCC[C@H]1c1nc(-c2ccc(C(=O)Nc3ccccn3)cc2)c2c(N)nccn12 | enzyme activity, inhibitor | 1 µM | inhibition | 25%
CC(C)S(=O)(=O)c1ccc2nccc(Nc3ccc4sc(C5CCCC5)nc4c3)c2c1 | enzyme activity, inhibitor | 1 µM | activity vs control | 100%
CN1CCN(C(=O)c2ccc(NC(=O)Nc3ccc(N(C)c4ccnc(Nc5ccc(CS(C)(=O)=O)cc5)n4)cc3)cc2)CC1 | binding, competition with immobilised ligand | 1 µM | remaining binding | 56%
C=CC(=O)N1CCC([C@@H]2CCNc3c(C(N)=O)c(-c4ccc(Oc5ccccc5)cc4)nn32)CC1 | cell-free assay | 1 µM | inhibition | 25%
CCCCC(=O)Nc1ccc(-c2ccc3ncn(CCC)c(=O)c3c2)cn1 | binding, competition with immobilised ligand | 0.5 µM | remaining binding | 80%
Cc1ccc(NC(=O)c2ccnc(C(F)(F)F)c2)cc1-c1cc(OCCO)nc(N2CCOCC2)c1 | binding, competition with immobilised ligand | 1 µM | remaining binding | 83%
